EBNA-1 inh: blocks EBNA-1 binding to DNA; EBNA-1 DNA binding, fluorescence polarization; inhibition, % at 14.8 µM; AID 1950; 0.34% of 300,000 active; in the data active = inhibition above about 28%
LANA-H2B inh: blocks KSHV LANA binding to histone H2A/H2B | cell-free LANA-H2A/H2B peptide, fluorescence polarization | inhibition, % (concentration not given with the values) | 0.6% of 320,000 active; in the data active = inhibition mostly above about 10%, no sharp cut-off; inactive = mostly below about 6.7%
Bfl-1 A1 inh: inhibitors of the anti-apoptotic protein A1, read as caspase activation. caspase activation, % (test concentration not listed). MEF A1-2A-BIM cells, Caspase-Glo 3/7 luminescence, 3 h; percent of clofoctol response, vehicle zero. 0.066% of 330,000 active;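 active = over half of replicate activation scores above 10%, or exactly half above 10 with the replicate mean above 10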
HNF4A DNA FP: change in binding of human HNF4 alpha to DNA; HNF4a-FITC DNA binding, fluorescence polarization, 1 h; 0.3% of 360,000 active; activity change, % at 10 µM; P41235; in the data active = activity change above about 30%, passing the limit was not always enough
ZTA DNA inh: blocks Epstein-Barr virus ZTA, an EBNA-1 counter-screen; P03206; ZTA-DNA binding, fluorescence polarization; inhibition, % at 11 µM; 0.15% of 320,000 active; AID 2234; in the data active = inhibition above about 33%
Target sequence (P03206 whole entry, looked up): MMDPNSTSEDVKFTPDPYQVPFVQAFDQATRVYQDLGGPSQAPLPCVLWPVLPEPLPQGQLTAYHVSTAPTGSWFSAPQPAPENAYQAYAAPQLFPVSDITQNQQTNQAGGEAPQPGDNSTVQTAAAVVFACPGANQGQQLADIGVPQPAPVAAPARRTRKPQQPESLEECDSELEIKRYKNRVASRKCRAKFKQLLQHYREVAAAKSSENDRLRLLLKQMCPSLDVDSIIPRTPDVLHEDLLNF
CSN deneddyl inh: blocks human CSN-mediated cullin deneddylation | 0.38% of 360,000 active | inhibition, % at 12.5 µM | Q92905 | Purified CSN, SCF-Nedd8-OG deneddylation, fluorescence polarization;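 active = pattern-corrected inhibition above about 35%, with an unprinted fluorescence ratio check between 0.5 and 1.5, limit read from the data, passing the limit was not always enough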
Target sequence (Q92905 whole entry, looked up, one chain of several): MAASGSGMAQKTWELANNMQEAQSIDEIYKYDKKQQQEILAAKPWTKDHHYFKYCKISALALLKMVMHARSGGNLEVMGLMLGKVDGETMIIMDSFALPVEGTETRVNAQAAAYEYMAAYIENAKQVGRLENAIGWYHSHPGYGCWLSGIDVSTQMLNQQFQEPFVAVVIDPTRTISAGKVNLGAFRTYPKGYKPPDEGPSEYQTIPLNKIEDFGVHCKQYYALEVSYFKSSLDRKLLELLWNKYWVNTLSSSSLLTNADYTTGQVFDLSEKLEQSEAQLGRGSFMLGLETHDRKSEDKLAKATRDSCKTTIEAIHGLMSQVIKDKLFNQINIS
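Assay system: Purified human Csn5 enzyme expressed in HEK293T cells | Amount: Enzyme 0.24 nM | Measured by: Fluorescence polarization readout | Medium: Tris/NaCl/DTT buffer, pH 7.5 | Compound dosing: One concentration, 12.5 µM, 0.25% DMSO | Times: 90 min incubation of compound, enzyme and substrate at room temperature | Control set: no-enzyme wells high, enzyme-with-substrate wells low | Read-out: % inhibition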
A number is an active result; 0 = inactive; - = no result given; + = active, no number. Compounds with a hit are over-represented: about 1.5% of the library has one in this group of screens.

SMILES	EBNA-1 inh	LANA-H2B inh	Bfl-1 A1 inh	HNF4A DNA FP	ZTA DNA inh	CSN deneddyl inh
CCC(c1nnnn1C1CCCC1)N1CCC(C(N)=O)CC1 (stereo not drawn)	0	49.0	0	0	0	0
O=C(NCc1ccccc1Cl)C1CCN(C(=O)c2ccco2)CC1	0	0	0	-	0	-
Cc1ccc(NC(=S)Nc2cccc3cnccc23)cc1	0	0	0	0	0	0
CC(=O)OCCn1c2nc(=O)[nH]c(=O)c-2nc2cc(C)c(C)cc21	-	166	0	0	-	0
COc1ccc(-c2nn(-c3ccccc3)cc2/C=N/NS(=O)(=O)c2ccccc2)cc1	0	10	0	0	0	0
COc1ccc2sc3cccc(NCCN(C)C)c3c(=O)c2c1	-	-	-	0	-	0
CCC(=O)N1c2ccc(S(=O)(=O)NCCc3ccc(C)cc3)cc2CC1C (stereo not drawn)	0	14	0	0	0	0
COc1cccc(C2C(C#N)=C(C)NC3=C2C(=O)CC(C)(C)C3)c1 (stereo not drawn)	0	0	0	0	0	0
C#CCOCCOCCOCCNc1nc(N2CCN(C(=O)C([C@@H](C)O)n3cc([C@@H](N)CCCCN)nn3)CC2)nc(N2CCN(C(=O)[C@H](CO)n3cc([C@@H](N)C(C)C)nn3)CC2)n1 (stereo partly drawn)	-	0	0	78	-	0
Cc1cc(/N=C/C=C2\N(C)c3ccccc3C2(C)C)n(CCC#N)n1	0	0	0	0	0	0
Cn1cccc1/C=N/NC(=O)c1cccs1	0	0	0	0	0	0
O=[N+]([O-])c1cccc(/C=N/N2CCN(Cc3ccccc3)CC2)c1	0	0	0	0	0	0
COc1ccc(N=NC2=C(O)CC(C)(C)CC2=O)cc1	0	0	0	0	0	0
O=C(CCCCCNc1nc(=S)[nH]c2ccccc12)NCCc1c[nH]c2ccccc12	0	0	0	0	0	0
O=S(=O)(NCc1ccccc1)c1ccc(Cl)cc1	0	0	0	0	0	0
O=C(CCN1C(=O)/C(=C/c2ccccc2F)SC1=S)NC1C=CS(=O)(=O)C1 (stereo not drawn)	0	0	0	0	0	0
O=C(N/N=C/c1cccc(Cl)c1)C(c1ccncc1)N1CCOCC1 (stereo not drawn)	0	0	0	0	0	0
COc1ccc(CCN=C(N)NS(=O)(=O)c2ccc(F)cc2)cc1OC	0	26	0	0	0	0
CN(C)c1ccc(N=Cc2cccn2C)cc1	+	0	0	0	+	0
COc1ccc(N2CCN(C3CCCN(C(=O)c4cccc(C)n4)C3)CC2)cc1 (stereo not drawn)	0	0	0	0	0	0
Fc1cccc(F)c1-n1c(CN2CCCC2)csc1=S	0	33	0	0	0	0
COc1ccc(OCC(=O)Nc2ccc(S(=O)(=O)N3CCOCC3)cc2)cc1	0	28	0	0	0	0
CCn1c(O)c(/C=N/N=C/c2ccc(OC)cc2)c2cc(C3=NNC(=O)CC3)ccc21	0	0	0	95	0	89
Cc1ccccc1NC(=S)Nc1cccc2cnccc12	0	0	0	0	0	0
O=C(NC(CO)Cc1ccc([N+](=O)[O-])cc1)C(Cl)Cl (stereo not drawn)	0	22	0	0	0	0
SMILES	EBNA-1 inh	LANA-H2B inh	Bfl-1 A1 inh	HNF4A DNA FP	ZTA DNA inh	CSN deneddyl inh
Nc1cc(=O)[nH]c(SCC(=O)Nc2ccc(Oc3ccccc3)cc2)n1	0	16	0	0	0	0
CCCCn1c(N)c(N(CCOC)C(=O)c2ccc(COc3ccccc3)o2)c(=O)[nH]c1=O	0	0	0	0	0	0
CN(/N=C/c1c[nH]c2ccccc12)c1cnn(-c2ccc(F)c(Cl)c2)c(=O)c1Cl	0	0	0	64	0	48
CC(Oc1ccc(C#N)cc1)C(=O)NC1CCCC1 (stereo not drawn)	-	0	0	0	0	0
CC1CCCC(NC(=O)Cn2cc([N+](=O)[O-])ccc2=O)C1C (stereo not drawn)	-	0	0	0	0	0
COc1cc(/C=N/NC(=O)c2ccccc2O)ccc1OCC(=O)Nc1ccccc1	0	0	0	0	0	49
O=C1C=C(c2ccc(C(=O)O)cc2)C[C@@H](c2ccc(F)cc2)C1	-	0	0	0	-	0
O=c1[nH][nH]c(=O)c2cc([N+](=O)[O-])ccc12	-	40	0	0	0	0
N#C/C(=C\c1ccc(C(=O)O)cc1)c1nc2sc3c(c2c(=O)[nH]1)CCCC3	-	-	-	0	-	70
Cc1cc(-c2ccccc2)nc2c(Br)c(=O)[nH]n12	0	13.1	0	0	0	0
CCN1CCN(C(=O)c2c(-c3ccccc3)noc2C)CC1	0	0	0	0	0	0
Cc1nc2c(ccc3nc(NC(=O)c4ccc5c(c4)OCCO5)sc32)s1	0	0	0	0	0	45
O=C(N/N=C/c1cccc(O)c1)c1cc(-c2ccc3c(c2)OCO3)n[nH]1	0	0	0	0	0	0
CS(=O)(=O)N1CCN(c2ccc(NC(=O)C(c3ccccc3)c3ccccc3)cc2)CC1	0	0	0	0	0	0
NCCN1C(=O)S/C(=C\c2ccc3c(c2)OCO3)C1=O	0	0	0	0	0	0
Cc1ccc(-c2nc(NC(=O)CSc3nnc4scc(-c5ccccc5)n34)ns2)cc1	0	0	0	0	0	37.4
COc1cc(/C=C(\C#N)c2nc(-c3cc4ccccc4oc3=O)cs2)ccc1O	0	0	0	0	0	0
CCS(=O)(=O)CCn1c([N+](=O)[O-])cnc1C	0	11	0	0	0	0
O=C(Nc1ccccc1NC(=O)c1ccccc1F)c1ccccc1F	-	0	0	0	-	0
Clc1ccc(CCNc2ncnc3c2nnn3Cc2ccccc2)cc1	0	0	0	0	0	0
CC1CCCC(C)N1C(=O)COC(=O)c1cncc(Br)c1 (stereo not drawn)	-	0	0	0	-	0
COc1ccc(CC(=O)Nc2cc(F)ccc2F)cc1S(=O)(=O)N1CCOCC1	-	-	-	0	-	0
Cc1ccc(S(=O)(=O)N(c2nc(NC(C)C)nc(NC(C)C)n2)n2cnnc2)cc1	0	0	0	0	0	0
CNC(=S)N/N=C/c1ccc(OCC(=O)Nc2c(C)cc(C)cc2C)c(OC)c1	0	0	0	0	0	0
COc1ccc2nc(NC(=O)Cn3cnc4ccccc4c3=O)sc2c1	0	177	0	0	0	0
CCC1=Nc2cc(C(=O)NCCN3CCOCC3)ccc2Sc2ccc(C)cc21	0	5.1	0	0	0	0
CCOC(=O)c1cnc2ccccc2c1NCCO	0	16.0	0	0	0	0
O=C(COc1ccccc1)NCC(c1ccco1)N1CCCCC1 (stereo not drawn)	0	0	0	0	0	0
CCN(C[C@H]1N[C@@](Cc2ccccc2)(C(=O)OC)[C@H]2C(=O)N(C)C(=O)[C@@H]12)C(=O)NC(C)C	-	+	0	0	-	0

Screening results: PubChem BioAssay, several laboratories
